The RNAGym collection of RNA variant scans (doi:10.1126/science.aae0568)
Fewer inactive variants are shown than the library holds.

B1: tRNA (parent)
chain: GUUCCGUUGGCGUAAUGGUAACGCGUCUCCCUCCUAAGGAGAAGACUGCGGGUUCGAGUCCCGUACGGAACG

Variants of: B1
Assay: yeast fitness relative to wild type (ratio to wild type); higher = fitter; tRNA-Arg(CCU), competitive growth, 37 C, YPD
Outline: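 Start and end populations of a pooled competition were compared by 100-nucleotide paired-end sequencing of gene amplicons. The Saccharomyces cerevisiae strains carried tRNA-Arg(CCU) gene variants at the native genomic locus, synthesised with a 3% per-site mutation rate at 69 sites, and competed in YPD at 37°C for 24 hours in six parallel replicates. Darwinian fitness relative to wild type was based on the change in genotype frequencies. Genotypes required ≥ 100 starting reads, and estimates < 0.5 were set to 0.5.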
Work on A15G C30A yielded a yeast fitness of 0.807.
Variant A15G C30G has a yeast fitness of 0.631.
A15G C30U gave a yeast fitness of 0.894.
With A15G G38C C60G the yeast fitness was no more than 0.5.
With A15G G25A C60U G68C the yeast fitness was 0.561.
Variant A15G C30G A40U A42C C49G has a yeast fitness of no more than 0.5.
A15C U28G C30G A40C A42U gave a yeast fitness of no more than 0.5.
With A15G C29A G39A C46U the yeast fitness was no more than 0.5.
In the case of A15C U26C G48C, the yeast fitness is reported as no more than 0.5.
With A15G G39A A70C the yeast fitness was 0.742.
For A15C U53A, the yeast fitness was 0.578.
Variant A15G G25A G38A has a yeast fitness of no more than 0.5.
A15C U16C A37C A43C showed a yeast fitness of no more than 0.5.
A15C U19A C24G G63A showed a yeast fitness of no more than 0.5.
A15G C31G A40U gave a yeast fitness of 0.586.
A15G C30G A37C C49U G63A gave a yeast fitness of no more than 0.5.
With A15G A43C C61A the yeast fitness was no more than 0.5.
For A15G C27U C34U A57U C62A, the yeast fitness was 0.563.
Work on A15G C29G C49U yielded a yeast fitness of 0.606.
A15G A20G showed a yeast fitness of 1.04.
For A15G A20U, the yeast fitness was 1.06.
With A15G A20C the yeast fitness was 0.779.
A15C U28C C34G gave a yeast fitness of no more than 0.5.
A15C U19C showed a yeast fitness of 1.03.
Variant A15G C22U G68C has a yeast fitness of no more than 0.5.
A15G G23A G25A G38A showed a yeast fitness of 0.746.
With A15G G39A the yeast fitness was 0.959.
In the case of A15G C29A, the yeast fitness is reported as 0.558.
Variant A15G C29G has a yeast fitness of 0.635.
With A15G C31A C66G G68C the yeast fitness was 0.563.
A15C U28C G48C G50U showed a yeast fitness of no more than 0.5.
A15G C33G G50A gave a yeast fitness of no more than 0.5.
Variant A15C U35A A36G G41A U47A has a yeast fitness of no more than 0.5.
A15G A21C C33G A43U showed a yeast fitness of 0.57.
With A15C U35G G56C the yeast fitness was no more than 0.5.
With A15G A21U the yeast fitness was 0.989.
A15G A36G A43U gave a yeast fitness of 0.601.
For A15G A45C C61U, the yeast fitness was 0.574.
For A15G C31A U54C, the yeast fitness was no more than 0.5.
A15G C29G G52A C66U showed a yeast fitness of 0.671.
In the case of A15G G39A C49U, the yeast fitness is reported as 0.679.
Variant A15G G44A C49U G50C A70G has a yeast fitness of no more than 0.5.
Work on A15G A37C C46U C49U yielded a yeast fitness of no more than 0.5.
In the case of A15C U47A G68U, the yeast fitness is reported as 0.57.
Work on A15G C49G G56C yielded a yeast fitness of no more than 0.5.
A15G G38A A40G A69U showed a yeast fitness of no more than 0.5.
A15G A21G C34U G44A C61A A70C gave a yeast fitness of no more than 0.5.
In the case of A15G G39C U54C C55U, the yeast fitness is reported as no more than 0.5.
For A15G C31U A45U, the yeast fitness was 0.668.
With A15C U28A C30U C34G A43U the yeast fitness was no more than 0.5.
For A15C U16C C27U C31G A69C, the yeast fitness was no more than 0.5.
A15G A37C G56C A65C gave a yeast fitness of no more than 0.5.
Variant A15C U26A G38A A40U G50C C60G A70G has a yeast fitness of no more than 0.5.
A15C U47G G52A G68A gave a yeast fitness of no more than 0.5.
For A15G C61G A70C, the yeast fitness was 0.639.
Work on A15C G68A yielded a yeast fitness of 0.76.
A15G C24G C29U C34G U35C C46G A65G gave a yeast fitness of no more than 0.5.
For A15G C29A A57C, the yeast fitness was no more than 0.5.
Variant A15C U19G C55G has a yeast fitness of no more than 0.5.
In the case of A15C U26A, the yeast fitness is reported as 0.523.
In the case of A15G C29A G39A, the yeast fitness is reported as 0.572.
With A15G G18A C49U the yeast fitness was 0.669.
With A15G C46U A70U the yeast fitness was 0.829.
A15G A57U G68U showed a yeast fitness of no more than 0.5.
A15G C30A C49G C55U showed a yeast fitness of no more than 0.5.
Variant A15G G41C G51C has a yeast fitness of no more than 0.5.
With A15G C34U G44C G50C C62U the yeast fitness was no more than 0.5.
Variant A15G C49A has a yeast fitness of 0.735.
With A15G C27G A42G G63A the yeast fitness was no more than 0.5.
In the case of A15G A43C, the yeast fitness is reported as 0.847.
In the case of A15G A43U, the yeast fitness is reported as 0.925.
For A15G G25A C30A G52A, the yeast fitness was 0.563.
For A15G G17A C30A U47C, the yeast fitness was no more than 0.5.
For A15G C29A A37G, the yeast fitness was no more than 0.5.
A15G G41C gave a yeast fitness of 0.827.
Variant A15G C31U A42U A70U has a yeast fitness of 0.602.
Work on A15G A42C C49A C62U A69C yielded a yeast fitness of no more than 0.5.
Work on A15G C22G A36U A40G A69U yielded a yeast fitness of no more than 0.5.
In the case of A15G A43G U53G G63A, the yeast fitness is reported as no more than 0.5.
Variant A15G G44C C61U has a yeast fitness of 0.607.
Variant A15G C30G U64C has a yeast fitness of no more than 0.5.
Work on A15G G51A yielded a yeast fitness of 0.668.
With A15G G25C C31U A70U the yeast fitness was no more than 0.5.
A15G G25C G48C showed a yeast fitness of 0.576.
